Source: PubChem BioAssay (several laboratories)
ABHD5 PLIN5 PPI: ABHD5-PLIN5 protein interaction inhibition | Q00G26+Q8WTS1 | Split G. princeps luciferase complementation, luminescence, 4 h | inhibition, % at 4 µM | 360,000 compounds, 0.78% hits | AID 602281;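 active = inhibition above the mean inhibition across every tested compound plus 3 SD, cut at about 22% in these data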;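 also: 0% = DMSO only wells and the 100% control is not disclosed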
SENP1 inh: blocks the human SENP1 SUMO protease catalytic domain | Q9P0U3 | recombinant SENP1 catalytic domain, CyPet-SUMO1-YPet FRET cleavage | inhibition, % at 10 µM | 360,000 compounds, 0.21% hits;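 active = inhibition at least 30% at 10 µM, raw YFP signal under a set limit, fluorescence ratio 0.5 to 1.5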;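 also: 0% = enzyme with DMSO and 100% = no enzyme wells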
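Test system: recombinant human SENP1 catalytic domain, His6-tagged / Medium: pH 8 Tris buffer with EDTA, NaCl, BME, BSA, NP40, catalase / Also added: SUMO1 FRET substrate flanked by Cypet and Ypet, 25 nM / Times: 50 min reaction at room temperature / Signal: FRET, CFP and YFP emission / Control set: no-enzyme low control and enzyme-plus-DMSO high control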
GRK2 aptamer HTS: human GRK2 inhibition via aptamer displacement | bead flow cytometry, FAM-aptamer displacement from GRK2 | 330,000 compounds, 0.59% hits | P25098 | inhibition of aptamer binding, % at 10 µM;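 active = inhibition of aptamer binding above 40%, roughly 3 SD of noise, on plates passing a quality check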;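 also: median bead fluorescence of bound FAM aptamer so fluorescent compounds give negative values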
NadD inh: NadD (S. aureus) enzyme inhibition | 360,000 compounds, 0.78% hits | inhibition, % at 20 µM | AID 602399 | purified NadD enzyme, colorimetric absorbance read-out; in the data active = inhibition above about 26%
Beta2AR agonist: human beta-2 adrenergic receptor agonism by FAP | P07550 | Am2.2-beta2AR cells, FAP receptor internalization, flow cytometry | response, % (concentration not given with the values) | 340,000 compounds, 0.43% hits | AID 504454;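 active = response above a set limit, near 3 SD of response in nonfluorescent compounds, cut at about 42% in these data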
ABHD5 PLIN5 conf: ABHD5-PLIN5 interaction inhibition, confirmed | 2,200 compounds, 67% hits | shares compounds with ABHD5 PLIN5 PPI | AID 651612 | inhibition, % at 4 µM | biochemical ABHD5-PLIN5 interaction, luminescence; in the data active = inhibition above about 23%;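 also: 0% = DMSO vehicle wells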
HNF4 counter: counter-screen for ABHD5-PLIN5 inhibitors: HNF4 split-luciferase; shares compounds with ABHD5 PLIN5 PPI; HNF4 dimerization, luminescence, biochemical; inhibition, % at 4 µM; 2,200 compounds, 77% hits; AID 651674;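 active = mean inhibition across replicate wells exceeding the computed hit threshold, cut at about 13% in these data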;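 also: light from luciferase halves that rejoin when HNF4 fusion proteins dimerize; 0% = DMSO only wells and the 100% control is not given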
* hit, by the source's call; x = not tested or not shown. Most compounds without a hit are left out; they make up all but 2.5% or so of the library.

SMILES | ABHD5 PLIN5 PPI | SENP1 inh | GRK2 aptamer HTS | NadD inh | Beta2AR agonist | ABHD5 PLIN5 conf | HNF4 counter
COC(=O)c1cc(=O)n(-c2ccc(F)cc2)c(=Nc2ccc(F)cc2)s1 | 39.5* | 0.9 | 0.0 | -1.8 | 14.7 | 71.3* | 49.3*
COc1ccc(/C=C2\COc3ccccc3C2=O)cc1OC | 33.2* | -0.9 | 0.0 | -5.7 | 11.5 | 76.4* | 71.0*
O=C1/C(=C\c2ccc(Cl)c(Cl)c2)CN(C(=O)CCN2CCOCC2)C/C1=C/c1ccc(Cl)c(Cl)c1 | 98.9* | -0.9 | x | 6.8 | 51.8* | 103.4* | 107.9*
C/C(=N\NC(=O)c1cccnc1)c1cccc([N+](=O)[O-])c1 | 3.3 | 0.8 | 2.0 | -6.0 | 4.2 | x | x
O=C(/C=C/c1ccc2c(c1)OCCO2)c1ccccc1 | 26.6* | -5.8 | 0.0 | -7.0 | 20.0 | 56.3* | 43.4*
COC(=O)c1ccc2nc(-c3ccco3)c(Cc3ccc(OC)cc3C)n2c1 | 46.7* | -13.0 | x | 21.6 | x | 72.2* | 83.2*
COc1ccc(OC)c(/C=C/C(=O)c2ccc(Cl)cc2)c1 | 49.4* | 9.0 | 0.0 | -9.9 | 4.8 | 71.6* | 55.1*
CC(C)C(=O)N1CCC(n2nccc2NC(=O)CCc2ccccc2)CC1 | 10.2 | 3.6 | 0.0 | -2.1 | 5.6 | x | x
CC(=O)N(CCC(Cc1ccccc1)c1ccco1)Cc1ccco1 (stereo not drawn) | 16.5 | -14.4 | 4.0 | -1.2 | -1.2 | x | x
CSc1nnc(NC(=O)c2nc(S(=O)(=O)Cc3ccccc3)ncc2Cl)s1 | 23.5* | -0.7 | 2.0 | 0.9 | 9.0 | 68.8* | 41.9*
Cc1ccc(-c2nn(-c3ccccc3)cc2C=C2C(=O)CC(C)(C)CC2=O)cc1 | 1.1 | 1.9 | 1.0 | 19.3 | 7.6 | x | x
S=C(NCCc1ccccn1)Nc1cc(Cl)cc(Cl)c1 | 3.9 | -1.0 | 0.0 | -3.7 | 5.2 | x | x
COc1ccccc1-n1c(SC(C)C(=O)NCC2CCCO2)nc2cc(Cl)ccc2c1=O (stereo not drawn) | 0.6 | -1.8 | 0.0 | 3.2 | -3.9 | x | x
Cc1ccc(S(=O)(=O)NCc2ccccc2)cc1C(=O)NC1CCC(C)CC1 (stereo not drawn) | -6.6 | 0.4 | 0.0 | -5.7 | -0.9 | x | x
O=c1[nH]c(C2CCN(S(=O)(=O)c3ccccc3)CC2)nc2c1nnn2Cc1ccc2c(c1)OCCO2 | 3.2 | -0.2 | 0.0 | 25.9 | 3.0 | x | x
CCc1ccc(Nc2nnc(SC(C)C(=O)NC3CC3)s2)cc1 (stereo not drawn) | 78.1* | 2.5 | 0.0 | -0.7 | -6.7 | 5.1 | -0.2
NC(=S)NN=Cc1ccc(-c2ccc(S(=O)(=O)Nc3ncccn3)cc2)o1 | -11.3 | -11.7 | 1.0 | 20.0 | -3.5 | x | x
Cc1ccc2nc(N(CCN(C)C)C(=O)/C=C/c3cccs3)sc2c1 | 35.0* | 0.7 | 0.0 | 6.3 | 0.8 | 17.7 | 6.0
COc1ccc(OC)c2cc3ccccc3cc12 | 47.7* | 80.3 | x | 7.1 | 13.6 | 66.7* | 11.9
CCN(C(=O)COC(=O)/C(=C/c1ccccc1)n1nnnc1C)C1CCCCC1 | 34.1* | 0.3 | 0.0 | 7.4 | 21.6 | 51.6* | 35.7*
CC(C)c1ccc(/C=C2\Oc3c(ccc(O)c3CN3CCN(C)CC3)C2=O)cc1 | 10.5 | -23.3 | 0.0 | -3.1 | -1.8 | x | x
Cc1ccc(Nc2nc(-c3c(C)n(C)n(-c4ccccc4)c3=O)c(C)s2)cc1 | 6.4 | -0.8 | 0.0 | 3.1 | 7.7 | x | x
O=C(NC(=S)N1CCCCC1c1cccnc1)c1ccc(Br)cc1 (stereo not drawn) | 4.7 | 2.5 | 1.0 | -1.3 | -0.7 | x | x
CC(=O)Nc1c(C#N)c(-c2ccccc2)c(C#N)c(=O)n1-c1ccc(C)cc1 | 6.8 | -1.4 | x | -4.4 | x | x | x
C/C(=N\OCC(=O)OCC(=O)N(C)c1ccccc1)c1ccc2c(c1)OCO2 | 4.0 | 0.2 | 6.0 | -5.3 | 2.7 | x | x
